For 25 compounds, Activity and Ki results are on record in ChEMBL document CHEMBL1149693, “Selective reversible inhibition of human butyrylcholinesterase by aryl amide derivatives of phenothiazine” (Bioorg Med Chem, 2007).

Molecules are shown by their SMILES. Activity calls are given as the source filed them. The calls are words filed in the database; no cut-off is given here.

Assay [1] addresses Acetylcholinesterase (Homo sapiens) (UniProt P22303). The assay can be described thus: Inhibition of recombinant human AChE activity. The essentials: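 Ellman-type assay with recombinant human AChE (0.03 U) in 0.005% gelatin and buffered DTNB pH 8.0. Inhibitor in 50% aqueous acetonitrile, tested as 1:10 serial dilutions. Acetylthiocholine 3 × 10^-5 to 1.6 × 10^-4 M. Absorbance at 412 nm every 5 s over 1 min, 23 °C, generally triplicate and averaged. Lineweaver–Burk plots with and without inhibitor.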

The target of assay [2] is Cholinesterase (Homo sapiens, UniProt P06276). The assay can be described thus: Inhibition of human plasma BuChE activity. The format is cell-free. The gist of the method: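 Modified Ellman assay with purified human serum BuChE (0.05 U) in 0.005% gelatin, buffered DTNB pH 8.0. Inhibitor in 50% aqueous acetonitrile (1.67% v/v final), 1:10 serial dilutions. Butyrylthiocholine 3 × 10^-5 to 1.6 × 10^-4 M. A412 read every 5 s for 1 min at 23 °C, at least triplicate. Ki from slope replot of Lineweaver–Burk lines (no inhibitor, two inhibitor levels).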
Cholinesterase, sequence (P06276 whole entry): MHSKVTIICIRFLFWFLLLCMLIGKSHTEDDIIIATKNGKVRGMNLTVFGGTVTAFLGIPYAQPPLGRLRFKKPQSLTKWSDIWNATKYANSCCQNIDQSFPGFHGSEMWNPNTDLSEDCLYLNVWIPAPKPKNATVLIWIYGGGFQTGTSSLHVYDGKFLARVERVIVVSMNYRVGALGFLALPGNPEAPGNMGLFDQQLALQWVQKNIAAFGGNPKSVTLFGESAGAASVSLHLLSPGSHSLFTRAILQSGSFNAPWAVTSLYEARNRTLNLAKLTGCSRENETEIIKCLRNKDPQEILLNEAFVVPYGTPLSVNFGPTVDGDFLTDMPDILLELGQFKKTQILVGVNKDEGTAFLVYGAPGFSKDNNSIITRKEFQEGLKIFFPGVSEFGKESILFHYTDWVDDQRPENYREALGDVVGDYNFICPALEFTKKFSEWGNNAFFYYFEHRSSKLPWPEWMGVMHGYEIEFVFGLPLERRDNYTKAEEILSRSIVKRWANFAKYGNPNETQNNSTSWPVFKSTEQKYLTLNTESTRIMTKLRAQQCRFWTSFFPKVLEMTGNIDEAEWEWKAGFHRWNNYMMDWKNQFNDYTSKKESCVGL

Acetylcholinesterase (Homo sapiens), sequence (P22303 whole entry): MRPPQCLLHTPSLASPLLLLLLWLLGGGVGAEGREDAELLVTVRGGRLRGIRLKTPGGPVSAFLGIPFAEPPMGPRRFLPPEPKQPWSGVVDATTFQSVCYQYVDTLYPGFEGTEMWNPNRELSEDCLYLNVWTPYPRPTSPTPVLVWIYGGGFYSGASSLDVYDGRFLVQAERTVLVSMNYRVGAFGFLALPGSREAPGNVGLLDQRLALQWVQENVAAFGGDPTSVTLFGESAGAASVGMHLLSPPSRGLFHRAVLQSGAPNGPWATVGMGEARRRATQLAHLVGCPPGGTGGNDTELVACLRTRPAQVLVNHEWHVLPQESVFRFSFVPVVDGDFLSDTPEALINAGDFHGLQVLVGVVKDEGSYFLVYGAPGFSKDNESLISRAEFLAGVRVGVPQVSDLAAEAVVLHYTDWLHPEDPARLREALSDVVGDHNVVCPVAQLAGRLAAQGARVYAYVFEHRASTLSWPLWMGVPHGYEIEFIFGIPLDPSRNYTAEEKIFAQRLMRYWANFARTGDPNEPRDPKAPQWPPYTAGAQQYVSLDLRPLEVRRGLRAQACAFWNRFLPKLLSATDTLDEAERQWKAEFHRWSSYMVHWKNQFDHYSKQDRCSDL

In the case of `O=C(c1ccc(-c2ccccc2)cc1)N1c2ccccc2Sc2ccccc21`, in assay [1], the outcome was inactive.

As to `Cc1ccccc1C(=O)N1c2ccccc2Sc2ccccc21`, in assay [1], the outcome was inactive. In addition, in assay [2], the Ki worked out at 3100 nM.

Consider `O=C(c1ccc2ccccc2c1)N1c2ccccc2Sc2ccccc21`, for which the result in assay [1] was inactive. The affinity in assay [2], expressed as Ki, was 470 nM.

Consider `O=C(Cc1ccc(-c2ccccc2)cc1)N1c2ccccc2Sc2ccccc21`, for which the result in assay [1] was inactive. Moreover, the Ki in assay [2] was 1700 nM.

As to `O=C(/C=C/c1ccccc1)N1c2ccccc2Sc2ccccc21`, the result in assay [1] was inactive. The compound further yielded a Ki in assay [2] of 2700 nM.

As for `COc1ccc(C(=O)N2c3ccccc3Sc3ccccc32)cc1`, the result in assay [1] was inactive. Further, affinity in assay [2] was put at a Ki of 1500 nM.

Regarding `O=C(Cc1cccc2ccccc12)N1c2ccccc2Sc2ccccc21`, the outcome in assay [1] was inactive. Besides, the Ki in assay [2] came to 90 nM.

With `O=C(CCCc1ccccc1)N1c2ccccc2Sc2ccccc21`, the result in assay [1] was inactive. For the same compound, affinity in assay [2] was put at a Ki of 220 nM.

As for `O=C(c1ccccc1)N1c2ccccc2Sc2ccccc21`, the outcome in assay [1] was inactive. Besides, the affinity in assay [2] corresponds to a Ki of 5800 nM.

Take `CC(C)(C)c1ccc(C(=O)N2c3ccccc3Sc3ccccc32)cc1`: the outcome in assay [1] was inactive.

With `O=C(c1ccc(Br)cc1)N1c2ccccc2Sc2ccccc21`, in assay [1], the result was inactive. Also, in assay [2], the Ki was 1300 nM.

`O=C(c1c2ccccc2cc2ccccc12)N1c2ccccc2Sc2ccccc21`: in assay [1], the outcome was inactive. The compound also registered a Ki in assay [2] of 3.5 nM.

Regarding `CC(C(=O)N1c2ccccc2Sc2ccccc21)c1ccccc1` (stereo not drawn), the result in assay [1] was inactive. In assay [2], this compound had an inhibition constant Ki of 560 nM.

Consider `Cc1ccc(C(=O)N2c3ccccc3Sc3ccccc32)cc1`, for which the result in assay [1] was inactive. This compound also registered a Ki in assay [2] of 2500 nM.

`O=C(C(=O)N1c2ccccc2Sc2ccccc21)N1c2ccccc2Sc2ccccc21`: the outcome in assay [1] was inactive. Moreover, in assay [2], the affinity corresponds to a Ki of 220 nM.

On to `CC(CC(=O)N1c2ccccc2Sc2ccccc21)c1ccccc1` (stereo not drawn), for which, in assay [1], the result was inactive. In assay [2], this compound registered a Ki of 1700 nM.

`Cc1cccc(C(=O)N2c3ccccc3Sc3ccccc32)c1`: the outcome in assay [1] was inactive. Moreover, the Ki in assay [2] was 1900 nM.

In the case of `O=C(Cc1ccc2ccccc2c1)N1c2ccccc2Sc2ccccc21`, in assay [1], the result was inactive. The compound further had a Ki in assay [2] of 28 nM.

As to `O=C(c1cccc(Br)c1)N1c2ccccc2Sc2ccccc21`, in assay [1], the result was inactive. In assay [2], this compound returned a Ki of 600 nM.

For the compound `O=C(c1cccc2ccccc12)N1c2ccccc2Sc2ccccc21`, in assay [1], the outcome was inactive. Besides, the affinity in assay [2], expressed as Ki, was 88 nM.

With `O=C(Cc1ccccc1)N1c2ccccc2Sc2ccccc21`, the outcome in assay [1] was inactive. The compound further came in with a Ki in assay [2] of 610 nM.

For `CC(=O)Oc1ccc(C(=O)N2c3ccccc3Sc3ccccc32)cc1`, the result in assay [1] was inactive. The compound also registered a Ki in assay [2] of 23000 nM.

With `CCC(C(=O)N1c2ccccc2Sc2ccccc21)c1ccccc1` (stereo not drawn), the result in assay [1] was inactive. Further, the Ki in assay [2] came out at 400 nM.

As to `O=C(c1ccc([N+](=O)[O-])cc1)N1c2ccccc2Sc2ccccc21`, in assay [1], the result was inactive. The Ki in assay [2] was determined as 820 nM.

`O=C(CCc1ccccc1)N1c2ccccc2Sc2ccccc21`: the result in assay [1] was inactive. The Ki in assay [2] was 6200 nM.

A word on the Ki: it is the dissociation constant of the complex between target and ligand, obtained from inhibition or displacement. High values mean a looser hold on the target, low ones a stronger hold on the target.
